Only some compounds are listed: those with a hit (about 2% of all), similar ones and a draw of the others.
CCR6 antagonist: CCR6 (human) receptor antagonism | CHO-K1 CCR6 PathHunter beta-arrestin, luminescence, CCL20-stimulated | inhibition, % at 20 µM | actives 0.49% (n = 340,000);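 active means compounds whose inhibition of the agonist-driven luminescence signal at 20 µM reaches about 50%, limit read from the data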;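 further: cells stimulated with CCL20 at 14 nM final; plate controls were DMSO with CCL20 for no effect and DMSO without agonist for full effect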
EBI2 antag: antagonists of human EBI2 receptor; AID 651636; EBI2 beta-arrestin recruitment, luminescence, 7a,25-OHC stimulated; inhibition, % at 5 µM; actives 0.81% (n = 360,000); P32249; in the data active means inhibition above about 38%;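 further: enzyme fragment complementation signal reports receptor beta-arrestin coupling in cells; 0% = agonist plus DMSO wells and 100% = wells without agonist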
Target sequence (P32249 whole entry, looked up, the tested form may be a part): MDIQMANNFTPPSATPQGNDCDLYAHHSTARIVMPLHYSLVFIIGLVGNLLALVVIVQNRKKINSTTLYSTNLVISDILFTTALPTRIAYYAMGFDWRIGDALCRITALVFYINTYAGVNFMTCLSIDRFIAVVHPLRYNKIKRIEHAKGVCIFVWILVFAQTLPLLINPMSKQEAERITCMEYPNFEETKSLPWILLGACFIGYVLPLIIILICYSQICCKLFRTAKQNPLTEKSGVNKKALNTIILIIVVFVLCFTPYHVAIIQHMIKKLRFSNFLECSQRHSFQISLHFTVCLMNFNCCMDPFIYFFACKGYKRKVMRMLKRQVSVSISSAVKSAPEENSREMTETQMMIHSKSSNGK
CXCR6 inh: CXCR6 (human) receptor inhibition; inhibition, % at 20 µM; actives 0.36% (n = 360,000); CHO-K1 PathHunter CXCR6 beta-arrestin, luminescence; O00574; in the data active means inhibition above about 34%, passing the limit was not always enough;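 further: antagonist mode with CXCL16 agonist at 10 nM final; 0% = 10 nM CXCL16 with DMSO and 100% = unstimulated wells without agonist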
Target sequence (O00574 whole entry, looked up): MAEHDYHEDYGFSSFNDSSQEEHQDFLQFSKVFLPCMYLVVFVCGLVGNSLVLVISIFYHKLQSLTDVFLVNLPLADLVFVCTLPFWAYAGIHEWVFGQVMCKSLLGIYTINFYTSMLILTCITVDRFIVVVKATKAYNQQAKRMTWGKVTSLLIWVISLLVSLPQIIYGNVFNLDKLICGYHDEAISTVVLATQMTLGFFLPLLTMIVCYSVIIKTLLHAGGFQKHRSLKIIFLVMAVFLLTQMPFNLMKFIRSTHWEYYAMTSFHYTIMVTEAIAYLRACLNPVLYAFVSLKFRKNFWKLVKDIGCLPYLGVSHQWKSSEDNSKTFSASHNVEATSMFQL
APJ antag: antagonists of human APJ apelin receptor | P35414 | CHO-K1 APJ beta-arrestin complementation, luminescence | inhibition, % at 20 µM | actives 0.32% (n = 330,000) | AID 2521;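 active means inhibition above about 40% at 20 µM, limit read from the data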;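 further: cells challenged with 10 nM apelin-13 agonist together with compound; plate controls were apelin-13 plus DMSO wells for no effect and DMSO wells lacking apelin-13 for full effect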
FXN GAA850 act: frataxin GAA850 promoter activation. HEK293 lucGAA850 FXN promoter luciferase reporter, 24 h; percent of 10 µM SAHA response. actives 0.56% (n = 360,000). AID 540364. activation, % at 6 µM;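 active means activation above the average of all compounds screened plus 3 SD, cutoff fixed separately per campaign, cut at about 7.5% in these data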;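 further: 0% = DMSO wells and 100% = 10 µM SAHA wells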
APJ agonist: APJ receptor agonism; actives 0.11% (n = 330,000); activation, % at 20 µM; P35414; CHO-K1 APJ PathHunter beta-arrestin, luminescence; 0% DMSO wells, 100% apelin;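 active means activation more than six SD over the plate average, tested at 20 µM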;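 further: 0% = DMSO alone and 100% = apelin-13 at 10 nM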
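system = engineered CHO-K1 APJ arrestin reporter cells | input = 1000 cells per well | timing = overnight seeding, 90 min compound at 25 °C, 1 h detection | measured by = enzyme-fragment complementation luminescence | read-out = beta-arrestin recruitment to APJ as agonist activity, luminescent signal | control set = negative DMSO alone, positive Apelin-13 at 10 nM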
GAA30 FXN cntr: counter-screen for GAA850 frataxin promoter activators: GAA30 promoter activation | shares compounds with FXN GAA850 act | HEK293 lucGAA30 FXN promoter luciferase, 24 h; DMSO = 0%, 5 µM ipriflavone = 100% | activation, % at 6 µM | actives 66% (n = 1,900);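 active means mean activation above the mean of solvent-only control wells plus 3 SD, cut at about 22% in these data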;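 further: counterscreen of GAA850 promoter hits where activity marks nonselective or luminescence artifacts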
GAA850 confirm: confirmation of GAA850 frataxin (FXN) promoter activators | HEK293 lucGAA850 FXN promoter luciferase reporter, 24 h; 100% = activation by SAHA | shares compounds with FXN GAA850 act | AID 588351 | activation, % at 6 µM | actives 86% (n = 1,900);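 active means mean activation above a set limit taken from the primary screen, cut at about 8% in these data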;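 further: 0% = DMSO wells and 100% = 10 µM SAHA wells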
* hit, by the source's call; / = not tested or not shown.

SMILES	CCR6 antagonist	EBI2 antag	CXCR6 inh	APJ antag	FXN GAA850 act	APJ agonist	GAA30 FXN cntr	GAA850 confirm
Cc1ccccc1NC(=O)N1CCCC(c2nc(-c3ccc(C(C)C)cc3)no2)C1 (centres undefined)	6.6	12.6	0.1	-0.6	9.2*	-5.5	61.5*	28.0*
Cc1ccccc1NS(=O)(=O)c1cccc(-c2nnc(-c3ccccc3)o2)c1	10.8	4.6	10.0	3.4	2.0	-3.6	/	/
Cc1ccc(C(=O)c2sc3nc4c(cc3c2N)CCC4)cc1	4.9	6.7	7.6	8.1	8.4*	-1.6	100.0*	40.8*
CCCSc1cc(NCCOC(C)=O)c([N+](=O)[O-])c2nonc12	17.5	7.8	5.8	22.2	2.0	-3.7	/	/
c1ccc2oc(-c3ccn[nH]3)cc2c1	-5.5	-7.0	-17.1	-24.4	8.0*	3.1	121.8*	38.4*
NC1(C(=O)O)CSSC1	1.8	-4.0	0.2	/	9.8*	/	-20.4	24.9*
O=C1N/C(=C/c2ccc(N3CCOCC3)o2)C(=O)N1c1ccccc1	38.5	12.2	-4.7	/	10.8*	/	54.1*	18.9*
Cc1ccc(OCC(=O)N2CCCCCCC2)cc1	-4.1	7.3	-11.5	0.7	1.7	-4.3	/	/
C=CCN1C(=O)N/C(=C/c2ccc(N3CCOCC3)o2)C1=O	/	/	/	20.4	/	-2.2	/	/
CCC(O)(CC)C(=O)NN(C(=O)Nc1csc2c1CCCC2)c1ccccc1	5.3	5.7	4.0	20.1	9.4*	-3.4	6.6	2.6
CN(Cc1ccccc1)CC1C2CCC(C2)C1O (centres undefined)	4.0	-0.9	-3.0	/	-2.2	/	/	/
CC(=O)Nc1ccc2cnn(C(C)=O)c2c1	/	0.1	-1.0	/	-0.6	/	/	/
NS(=O)(=O)c1cccc(NC(=O)CSc2nn(-c3ccccc3)c(=S)s2)c1	6.2	3.4	-0.1	-1.7	0.9	-1.9	/	/
Nc1c(Br)cc2oc(-c3ccccc3)nc2c1Br	-3.4	2.0	3.0	10.8	7.9*	-0.6	102.4*	40.9*
C[C@@H]1CN([C@@H](C)CO)S(=O)(=O)c2ccc(Br)cc2O[C@H]1CN(C)Cc1ccc(-c2ccccc2)cc1	/	20.5	-4.7	/	2.8	/	/	/
COc1ccc(Nc2ccc(OC)cc2)cc1	-22.0	9.9	8.9	-17.6	3.0	1.5	/	/
COc1ccc(NC(=O)N2CCN(c3nc(-c4cccc(OC)c4)cs3)CC2)cc1	-8.5	28.9	-5.4	-18.5	0.5	2.1	/	/
CCOC(=O)C1CCCN(C(=O)c2ccc3c(c2)C(C)(C)CCC3(C)C)CC1 (centres undefined)	/	8.4	2.5	/	3.5	/	/	/
CCN(CC)c1ccc(C(=O)O)cc1	18.3	-3.4	-8.9	-4.2	1.0	0.0	/	/
C=C[C@@]1(C)CC(=O)[C@]2(O)[C@@]3(C)[C@@H](O)CCC(C)(C)[C@@H]3[C@H](O)[C@H](OC(C)=O)[C@@]2(C)O1	-5.3	-29.5	-12.2	0.5	16.4*	17.5	17.7	15.1*
N#Cc1c(N)nc2c(c1-c1ccccc1)CCC2	11.6	-2.6	0.3	12.8	8.2*	-3.2	62.0*	35.4*
Cc1ccc(OCC(=O)N2CCN(S(C)(=O)=O)CC2)cc1	5.2	-1.4	-15.3	-4.1	3.0	0.0	/	/
O=C(Nc1ccc(N2CCCC2)c(Cl)c1)c1ccc([N+](=O)[O-])o1	26.0	12.6	-3.9	/	17.9*	/	117.7*	69.9*
O=C1CCCC2=C1C1(CCCC1)N=C(Nc1nc3ccccc3o1)N2	/	23.5	5.5	/	0.4	/	/	/
NNC(=O)c1cc(-c2cccs2)nc2ccccc12	-17.3	-8.7	-27.6	-5.5	-2.0	0.6	/	/
SMILES	CCR6 antagonist	EBI2 antag	CXCR6 inh	APJ antag	FXN GAA850 act	APJ agonist	GAA30 FXN cntr	GAA850 confirm
CC(C)Cn1cnc2c(SCc3ccccc3F)nc(N)nc21	14.6	1.9	1.2	/	8.9*	/	94.6*	35.3*
O=C(OCC(=O)c1ccccc1Br)c1ccccn1	-5.2	-20.2	1.5	2.2	0.0	-5.4	/	/
OCCCNc1c2ccccc2nc2ccccc12	22.4	3.8	-1.3	17.2	13.3*	-2.2	-15.2	118.8*
C/C=C/c1ccc(OC(C)=O)c(OC)c1	-0.7	-3.6	-6.3	6.7	-0.5	0.3	/	/
COC(=O)[C@]1(C)N[C@H](CN(C)C(=O)Nc2ccc(OC)cc2)[C@@H]2C(=O)N(Cc3ccccc3)C(=O)[C@@H]21	7.2	-8.8	-2.9	-1.9	8.3*	-0.8	18.5	17.3*
CCCCn1cnc2c(SCc3ccccc3F)nc(N)nc21	11.0	0.2	7.8	/	8.3*	/	56.6*	25.4*
Cc1cc2[nH]c3c(c[n+](C)c4ccccc34)c2cc1C	17.3	-10.0	-1.4	9.9	10.5*	11.1	-14.0	95.0*
COc1ccccc1/C=N/Nc1nncc2ccccc12	15.6	-2.4	-1.5	11.9	8.2*	-2.2	104.2*	35.7*
COc1ccc(/C=C2\SC(=N)N(c3ccc(F)cc3)C2=O)cc1OC	6.0	3.1	-8.2	-0.7	8.3*	0.0	17.7	14.8*
C=C[C@@]1(C)CC(=O)[C@]2(O)[C@@]3(C)[C@@H](O)CCC(C)(C)[C@@H]3[C@H](OC(C)=O)[C@H](O)[C@@]2(C)O1	9.2	-14.0	-1.0	-1.9	12.3*	3.2	7.4	13.7*
N#Cc1c(NC(=O)CSc2ncccn2)oc(-c2ccccc2)c1-c1ccccc1	0.6	-5.5	7.0	6.5	1.3	-5.0	/	/
COc1ccc(-c2nn3c(C4CCCCC4)nnc3s2)cc1OC	13.9	-23.4	0.1	-2.4	12.5*	-1.3	12.9	9.7*
O=C(NC1CCCC1)c1cc(-c2cccs2)on1	15.5	4.5	-1.0	0.0	18.1*	-4.2	158.8*	91.5*
FC(F)(F)c1cc(C(F)(F)F)c2ccc(N/N=C/c3ccccc3)nc2n1	-6.5	20.3	-4.6	-12.4	1.6	0.8	/	/
O=C(NCCS(=O)(=O)c1ccc(Br)cc1)c1ccccc1	1.1	-6.4	-14.9	9.2	0.6	-10.3	/	/
COc1ccccc1NC(=O)c1cnc(SCC(=O)NCC2CCCO2)n(C)c1=O (centres undefined)	25.4	10.5	13.6	16.7	9.5*	-6.2	17.7	24.3*

From PubChem
